Assay results: ChEMBL document CHEMBL3259568 (Bioorg Med Chem, 2014)

Experiments:
Mus musculus [1] = test: Analgesic activity in albino mouse assessed as protection against glacial acetic acid-induced writhing at 19.5 mg/kg, po administered 0.5 hrs followed by glacial acetic acid challenge measured for 15 mins relative to control; type: functional
Outline: (§1)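 Mice (20–25 g) pre-screened 24 h earlier with i.p. 10 ml/kg 0.6% glacial acetic acid; only responders used. Oral dosing as suspension in 0.5% sodium CMC 30 min before acetic acid challenge. Writhing episodes counted for 15 min; group means versus vehicle control; ANOVA with Dunnett test.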

Rattus norvegicus [2] = test: Acute antiinflammatory activity in albino rat assessed as inhibition of carrageenan-induced paw edema at 13.5 mg/kg, po administered 1 hr followed by carrageenan challenge measured at 4 hrs by plethysmometric analysis relative to control; type: functional
Outline: (§2)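 Male albino rats (170–220 g), fasted ≥12 h with water, six per group. Oral dosing in 0.5% sodium CMC (control 1 ml vehicle), then 1 h later subplantar 0.05 ml of 1% carrageenan into left hind footpad. […] Mean ± SEM, ANOVA/Dunnett.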

Rattus norvegicus [3] = test: Acute antiinflammatory activity in albino rat assessed as inhibition of carrageenan-induced paw edema at 13.5 mg/kg, po administered 1 hr followed by carrageenan challenge measured at 2 hrs by plethysmometric analysis relative to control; type: functional; outline: as §2
Rattus norvegicus [4] = test: Ulcerogenic activity in albino rat stress model assessed as ulcer index at 10 mg/kg, po after 7 hrs; type: toxicity, organism-based; parameters: dose 10 mg/kg, route oral; details: in vivo
Outline: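 Albino rats of either sex (170–250 g), six per group, starved 48 h with water, dosed orally 10 mg/kg in sodium CMC; killed 7 h later. Stomach opened along greater curvature and everted; lesions counted in five size classes (pinpoint to >4 mm) to give ulcer index, reported as min–max range.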

Rattus norvegicus [5] = test: Antipyretic activity in albino rat assessed as yeast-induced pyrexia at 10 mg/kg, po measured at 3 hrs by telethermometer (reference value: 38.11 degC); type: functional
Outline: (§3)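 Male albino rats (170–230 g) given s.c. 2.5 ml 20% aqueous baker's yeast; rectal temperature by telethermometer before and at 18 h (taken as 0 h). Rats with 1–2 °C rise, six per group, dosed orally 30 min later (control 1 ml 0.5% sodium CMC). Temperature recorded hourly to 5 h; temperature index = sum of mean changes from 0 h.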

Rattus norvegicus [6] = test: Antipyretic activity in albino rat assessed as decrease in yeast-induced pyrexia by measuring temperature index at 10 mg/kg, po measured over 5 hrs by telethermometer (reference value: 1.04 degC); type: functional; outline: as §3
Mus musculus [7] = test: Acute toxicity in albino mouse assessed as effect on autonomic profile at 2000 mg/kg, po measured for 3 hrs; type: organism-based; parameters: dose 2000 mg/kg, route oral; details: in vivo
Outline: (§4)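 OECD guideline test. Albino mice of either sex, 20–25 g, six per group, fasted 24 h with water ad libitum. Compounds suspended in 0.5% aqueous sodium CMC and given orally in increasing doses of 10, 20, 100, 200, 1000 and 2000 mg/kg b.w. Animals watched continuously for 3 h for general behavioural, neurological and autonomic profiles, then every 30 min for 3 h, then up to 24 h or until death.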

Mus musculus [8] = test: Acute toxicity in albino mouse assessed as effect on general behavioral profile at 2000 mg/kg, po measured for 3 hrs; type: organism-based; parameters: dose 2000 mg/kg, route oral; details: in vivo; outline: as §4
[9] = target: T1, Prostaglandin G/H synthase 1 (Ovis aries, UniProt P05979); test: Inhibition of ovine COX1 peroxidase activity assessed as reduction of PGG2 to PGH2 by measuring oxidized TMPD level by colorimetric assay
T1 sequence (P05979 whole entry): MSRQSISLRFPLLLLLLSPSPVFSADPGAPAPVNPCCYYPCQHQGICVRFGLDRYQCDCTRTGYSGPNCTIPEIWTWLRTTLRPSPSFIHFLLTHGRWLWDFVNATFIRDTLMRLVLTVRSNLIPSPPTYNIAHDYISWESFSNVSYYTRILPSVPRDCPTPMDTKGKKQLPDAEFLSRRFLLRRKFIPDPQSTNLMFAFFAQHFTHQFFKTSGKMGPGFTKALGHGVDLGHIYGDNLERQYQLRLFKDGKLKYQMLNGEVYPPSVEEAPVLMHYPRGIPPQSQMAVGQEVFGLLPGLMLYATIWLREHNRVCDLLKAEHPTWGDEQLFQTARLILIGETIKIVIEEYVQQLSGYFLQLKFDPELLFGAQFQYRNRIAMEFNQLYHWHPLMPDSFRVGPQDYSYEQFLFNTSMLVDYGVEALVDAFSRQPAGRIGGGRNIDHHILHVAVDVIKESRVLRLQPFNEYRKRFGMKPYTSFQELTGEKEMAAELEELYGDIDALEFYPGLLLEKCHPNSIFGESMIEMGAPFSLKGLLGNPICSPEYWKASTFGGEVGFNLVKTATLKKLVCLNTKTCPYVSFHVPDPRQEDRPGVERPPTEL

Rattus norvegicus [10] = test: Acute antiinflammatory activity in albino rat assessed as inhibition of carrageenan-induced paw edema at 10 mg/kg, po administered 1 hr followed by carrageenan challenge measured at 4 hrs by plethysmometric analysis relative to control; type: functional; outline: as §2
Rattus norvegicus [11] = test: Antipyretic activity in albino rat assessed as yeast-induced pyrexia at 10 mg/kg, po measured at 5 hrs by telethermometer (reference value: 37.89 degC); type: functional; outline: as §3
Rattus norvegicus [12] = test: Antipyretic activity in albino rat assessed as yeast-induced pyrexia at 10 mg/kg, po measured at 2 hrs by telethermometer (reference value: 38.20 degC); type: functional; outline: as §3
Rattus norvegicus [13] = test: Acute antiinflammatory activity in albino rat assessed as inhibition of carrageenan-induced paw edema at 10 mg/kg, po administered 1 hr followed by carrageenan challenge measured at 2 hrs by plethysmometric analysis relative to control; type: functional; outline: as §2
Rattus norvegicus [14] = test: Antipyretic activity in albino rat assessed as yeast-induced pyrexia at 10 mg/kg, po measured at 1 hr by telethermometer (reference value: 38.26 degC); type: functional; outline: as §3
[15] = target: T2, Prostaglandin G/H synthase 1 (Ovis aries) (UniProt P05979); test: Inhibition of ovine COX1 peroxidase activity assessed as reduction of PGG2 to PGH2 by measuring oxidized TMPD level at 10 ug/ml by colorimetric assay relative to control
T2 sequence (whole entry): T1 sequence (P05979 whole entry)

Mus musculus [16] = test: Acute toxicity in albino mouse assessed as effect on neurological profile at 2000 mg/kg, po measured for 3 hrs; type: organism-based; parameters: dose 2000 mg/kg, route oral; details: in vivo; outline: as §4
Mus musculus [17] = test: Analgesic activity in albino mouse assessed as protection against glacial acetic acid-induced writhing at 10 mg/kg, po administered 0.5 hrs followed by glacial acetic acid challenge measured for 15 mins relative to control; type: functional; outline: as §1
Rattus norvegicus [18] = test: Antipyretic activity in albino rat assessed as yeast-induced pyrexia at 10 mg/kg, po measured at 4 hrs by telethermometer (reference value: 38 degC); type: functional; outline: as §3
Mus musculus [19] = test: Acute toxicity in albino mouse assessed as mortality at 2000 mg/kg, po measured continuously for 3 hrs followed by every 30 mins for next 3 hrs up to 24 hrs; type: organism-based; parameters: dose 2000 mg/kg, route oral; details: in vivo; outline: as §4
Rattus norvegicus [20] = test: Antipyretic activity in albino rat assessed as decrease in yeast-induced pyrexia by measuring temperature index at 135 mg/kg, po measured over 5 hrs by telethermometer (reference value: 1.04 degC); type: functional; outline: as §3
Rattus norvegicus [21] = test: Antipyretic activity in albino rat assessed as yeast-induced pyrexia at 135 mg/kg, po measured at 1 hr by telethermometer (reference value: 38.26 degC); type: functional; outline: as §3
Rattus norvegicus [22] = test: Antipyretic activity in albino rat assessed as yeast-induced pyrexia at 135 mg/kg, po measured at 5 hrs by telethermometer (reference value: 37.89 degC); type: functional; outline: as §3
Rattus norvegicus [23] = test: Antipyretic activity in albino rat assessed as yeast-induced pyrexia at 135 mg/kg, po measured at 3 hrs by telethermometer (reference value: 38.11 degC); type: functional; outline: as §3
Rattus norvegicus [24] = test: Antipyretic activity in albino rat assessed as yeast-induced pyrexia at 135 mg/kg, po measured at 4 hrs by telethermometer (reference value: 38 degC); type: functional; outline: as §3
Rattus norvegicus [25] = test: Antipyretic activity in albino rat assessed as yeast-induced pyrexia at 135 mg/kg, po measured at 2 hrs by telethermometer (reference value: 38.20 degC); type: functional; outline: as §3

Row | Compound | UI (Rattus norvegicus [4]) | T (Rattus norvegicus [5]) [°C] | T (Rattus norvegicus [6]) [°C] | Activity (Mus musculus [7]) | Activity (Mus musculus [8]) | IC50 [9] [µM] | inhibition in vivo at 10 mg/kg (Rattus norvegicus [10]) [%] | T (Rattus norvegicus [11]) [°C] | T (Rattus norvegicus [12]) [°C] | inhibition in vivo at 10 mg/kg (Rattus norvegicus [13]) [%] | T (Rattus norvegicus [14]) [°C] | inhibition [15] [%] | Activity (Mus musculus [16]) | Activity (Mus musculus [17]) [%] | T (Rattus norvegicus [18]) [°C] | Activity (Mus musculus [19]) | also measured
1 | O=C(O)Cc1ccccc1Nc1c(Cl)cccc1Cl [DICLOFENAC] | 5.5 | – | – | – | – | – | – | – | – | – | – | – | – | – | – | – | Activity (Mus musculus [1]): 79.3%; inhibition in vivo at 13.5 mg/kg (Rattus norvegicus [2]): 66.2%; inhibition in vivo at 13.5 mg/kg (Rattus norvegicus [3]): 65.5%
2 | CCN1CCN(Cn2nc(Cc3ccccc3Nc3c(Cl)cccc3Cl)oc2=S)CC1 | 1.9 | 37.9 | 6.6 | Non-toxic | Non-toxic | > 50 | 68.9 | 37.1 | 38.3 | 63.1 | 39.2 | 28.4 | Non-toxic | 81 | 37.7 | Non-toxic | –
3 | CC(=O)Nc1ccc(O)cc1 [ACETAMINOPHEN] | – | – | – | – | – | – | – | – | – | – | – | – | – | – | – | – | T (Rattus norvegicus [20]): 6.7 °C; T (Rattus norvegicus [21]): 38.4 °C; T (Rattus norvegicus [22]): 37 °C; T (Rattus norvegicus [23]): 37.6 °C; T (Rattus norvegicus [24]): 37.3 °C; T (Rattus norvegicus [25]): 38 °C
4 | S=c1oc(Cc2ccccc2Nc2c(Cl)cccc2Cl)nn1CNc1cccc(Cl)c1 | 2.1 | 38.1 | 5.4 | Non-toxic | Non-toxic | > 50 | 74.4 | 37.2 | 38.6 | 71.8 | 38.9 | 25 | Non-toxic | 82.2 | 37.8 | Non-toxic | –
5 | S=c1oc(Cc2ccccc2Nc2c(Cl)cccc2Cl)nn1CNc1ccccc1Cl | 3.2 | 37.36 | 3.06 | Non-toxic | Non-toxic | > 50 | 61.3 | 37.11 | 37.77 | 59.4 | 37.74 | 27.8 | Non-toxic | 77.6 | 37.06 | Non-toxic | –
6 | S=c1oc(Cc2ccccc2Nc2c(Cl)cccc2Cl)nn1CN1CCOCC1 | 2.6 | 37.13 | 3.91 | Non-toxic | Non-toxic | > 50 | 63.8 | 37.15 | 37.55 | 64.3 | 37.7 | 34.1 | Non-toxic | 77 | 37.06 | Non-toxic | –
